Laboratory results as given in ChEMBL document CHEMBL1157464, “1-[(3-Aryloxy-3-aryl)propyl]-1H-imidazoles, new imidazoles with potent activity against Candida albicans and dermatophytes. Synthesis, structure-activity relationship, and molecular modeling studies” (J Med Chem, 2008).
≈ marks a conversion by molar mass, not a printed value.

Columns and labels:
[1] = system: Arthrodermataceae; assay: Antifungal activity against dermatophytes at 28 degC after 5 days by broth microdilution test; settings: for MFC: Arthrodermataceae
[2] = system: Arthrodermataceae; assay: Antifungal activity against dermatophytes at 28 degC after 48 to 96 hrs by broth microdilution test
[3] = system: Candida albicans; assay: Antifungal activity against Candida albicans ATCC 10261 at 35 degC after 48 to 96 hrs by broth microdilution test; format: functional
Method in brief: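 Minimal fungicidal concentration for Candida. […] MFC is the lowest concentration allowing fewer than two colonies (99% killing).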

[4] = system: Arthrodermataceae; assay: Antifungal activity against dermatophytes at 28 degC after 7 days by broth microdilution test; format: functional; settings: 168 h
Method in brief: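 Ten clinical isolates (two M. canis, five M. gypseum, three T. mentagrophytes) tested by NCCLS M38-A broth microdilution in MOPS-buffered RPMI 1640, pH 7.0, over 0.25–128 µg/mL. Conidial/hyphal suspension from PDA slants (28 °C, 7 days) adjusted to 65–70% transmittance at OD530, then diluted 1:50.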

[5] = system: Candida parapsilosis; assay: Antifungal activity against Candida parapsilosis ATCC 22019 at 35 degC after 48 hrs by broth microdilution test; format: functional; settings: Lodderomyces parapsilosis, ATCC 22019, 48 h; for MFC: read-out: MFC; for MIC: read-out: MIC
Method in brief: (§1)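 Broth microdilution per NCCLS M27-A2. Stocks in 100% DMSO, diluted in RPMI 1640 with 0.165 M MOPS at pH 7.0; final range 0.25–128 µg/mL. Inoculum 1000–5000 cells/mL from SDA subcultures. […] C. parapsilosis ATCC22019 served as QC strain.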

[6] = system: Candida albicans; assay: Antifungal activity against Candida albicans ATCC 10261 at 35 degC after 48 hrs by broth microdilution test; format: functional; settings: for MIC50: read-out: MIC50
Method in brief: as §1

[7] = Cytotoxicity against human K562 cells after assessed as reduction of cell viability 24 hrs by MTT assay; format: cell-based
Method in brief: (§2)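 U937 and K562 cells, from ATCC, plated at 5 × 10^4/mL in phenol-red-free RPMI-1640 with 20% FBS and penicillin/streptomycin. Compounds added 2 h later at 25–100 µg/mL, then 24 h at 37 °C. MTT at 1 mg/mL for 3 h, formazan dissolved in isopropanol with 0.1 N HCl, absorbance read at 570 nm. CC50 is the concentration reducing viability by 50% versus the drug-free control.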

[8] = Cytotoxicity against human U937 cells assessed as reduction of cell viability after 24 hrs by MTT assay; format: cell-based, U-937
Method in brief: as §2

[9] = system: Candida albicans; assay: Antifungal activity against fluconazole-sensitive Candida albicans Fe40 at 35 degC after 48 hrs by broth microdilution test; format: functional
Method in brief: as §1

[10] = system: Candida albicans; assay: Antifungal activity against fluconazole-resistant Candida albicans isolated from oropharyngeal or vaginal disease patient after 48 hrs by broth microdilution test; format: functional
[11] = Candida albicans, ATCC 10261, read-out: MFC
[12] = Candida albicans, ATCC 10261, 48 h, read-out: MIC
[13] = Candida albicans, ATCC 10261, 48 h
[14] = Candida albicans, ATCC 10261, 48 h, read-out: MIC90

Structure (SMILES)	MIC [4] [µg/mL]	MIC50 [4] [µg/mL]	MIC90 [4] [µg/mL]	MIC [5] [µg/mL]	MIC [6, 12] [µg/mL]	MIC50 [6, 13] [µg/mL]	MIC90 [6, 14] [µg/mL]	MFC90 [1] [µg/mL]	MFC [1] [µg/mL]	MFC50 [2] [µg/mL]	MFC50 [3] [µg/mL]	MFC90 [3] [µg/mL]	MFC [3, 11] [µg/mL]	MFC [5] [µg/mL]	CC50 at 24 h [7] [µM]	CC50 at 24 h [8] [µM]	also measured
Clc1ccc(C(CCn2cncn2)Oc2ccc(Cl)cc2Cl)cc1 (configuration not stated)	10.4 (≈ 27.2 µM)	8 (≈ 20.9 µM)	16 (≈ 41.8 µM)	32 (≈ 83.6 µM)	> 128	> 128	> 128	>128	138 (≈ 360 µM)	32 (≈ 83.6 µM)	>128	>128	> 128	64 (≈ 167 µM)			
Cc1ccc(OC(CCn2ccnc2)c2ccc(Cl)cc2)c(C)c1 (configuration not stated)	32.5 (≈ 95.3 µM)	32 (≈ 93.9 µM)	32 (≈ 93.9 µM)	8 (≈ 23.5 µM)	13.5 (≈ 39.6 µM)	16 (≈ 46.9 µM)	16 (≈ 46.9 µM)	64 (≈ 188 µM)	58 (≈ 170 µM)	64 (≈ 188 µM)	32 (≈ 93.9 µM)	32 (≈ 93.9 µM)	28 (≈ 82.1 µM)	32 (≈ 93.9 µM)			
Clc1ccc(C(OCCn2ccnc2)c2ccccc2)c(Cl)c1.O=[N+]([O-])O (configuration not stated)	7	8	8	16	46.1	32	64	8	7.5	8	128	>256	158	32			
Fc1ccc(C(CCn2ccnc2)Oc2c(Cl)cccc2Cl)cc1 (configuration not stated)	6.4 (≈ 17.5 µM)	8 (≈ 21.9 µM)	8 (≈ 21.9 µM)	4 (≈ 11 µM)	36.1 (≈ 98.8 µM)	8 (≈ 21.9 µM)	64 (≈ 175 µM)	16 (≈ 43.8 µM)	15 (≈ 41.1 µM)	16 (≈ 43.8 µM)	32 (≈ 87.6 µM)	128 (≈ 350 µM)	78.9 (≈ 216 µM)	32 (≈ 87.6 µM)			
Cc1ccc(OC(CCn2ccnc2)c2ccccc2)cc1 (racemic)	17.2 (≈ 58.8 µM)	16 (≈ 54.7 µM)	32 (≈ 109 µM)	2 (≈ 6.84 µM)		8 (≈ 27.4 µM)		32 (≈ 109 µM)	28.8 (≈ 98.5 µM)	32 (≈ 109 µM)	16 (≈ 54.7 µM)	16 (≈ 54.7 µM)		16 (≈ 54.7 µM)	95.9	141	MFC [3]: 13.6 µg/mL (≈ 46.5 µM); MIC [6]: 9.4 µg/mL (≈ 32.1 µM); MIC90 [6]: 16 µg/mL (≈ 54.7 µM)
C[C@@H](c1ncncc1F)[C@](O)(Cn1cncn1)c1ccc(F)cc1F [VORICONAZOLE]	0.03 (≈ 0.0859 µM)	0.016 (≈ 0.0458 µM)	0.06 (≈ 0.172 µM)	0.015 (≈ 0.0429 µM)	0.89 (≈ 2.55 µM)	0.25 (≈ 0.716 µM)	> 1	1 (≈ 2.86 µM)	0.9 (≈ 2.58 µM)	1 (≈ 2.86 µM)	>16	>16	26 (≈ 74.4 µM)	0.125 (≈ 0.358 µM)			MIC [9]: 0.016 µg/mL (≈ 0.0458 µM); MIC [10]: 16 µg/mL (≈ 45.8 µM)

Continued by falling MIC [5], values first:

MIC [4] [µg/mL]	MIC50 [4] [µg/mL]	MIC90 [4] [µg/mL]	MIC [5] [µg/mL]	MIC [6, 12] [µg/mL]	MIC50 [6, 13] [µg/mL]	MIC90 [6, 14] [µg/mL]	Structure (SMILES)	MFC90 [1] [µg/mL]	MFC [1] [µg/mL]	MFC50 [2] [µg/mL]	MFC50 [3] [µg/mL]	MFC90 [3] [µg/mL]	MFC [3, 11] [µg/mL]	MFC [5] [µg/mL]	CC50 at 24 h [7] [µM]	CC50 at 24 h [8] [µM]	also measured
22.4 (≈ 64.3 µM)	16 (≈ 45.9 µM)	32 (≈ 91.9 µM)	32 (≈ 91.9 µM)	> 128	> 128	> 128	Clc1ccc(OC(CCn2cncn2)c2ccccc2)c(Cl)c1 (configuration not stated)	64 (≈ 184 µM)	44.8 (≈ 129 µM)	32 (≈ 91.9 µM)	>128	>128	> 128	64 (≈ 184 µM)			
24.1 (≈ 86.6 µM)	16 (≈ 57.5 µM)	32 (≈ 115 µM)	16 (≈ 57.5 µM)	62.7 (≈ 225 µM)	32 (≈ 115 µM)	128 (≈ 460 µM)	c1ccc(OC(CCn2ccnc2)c2ccccc2)cc1 (configuration not stated)	64 (≈ 230 µM)	56.5 (≈ 203 µM)	64 (≈ 230 µM)	64 (≈ 230 µM)	128 (≈ 460 µM)	83.2 (≈ 299 µM)	32 (≈ 115 µM)	220	201	
			4 (≈ 12.5 µM)	8.7 (≈ 27.2 µM)	4 (≈ 12.5 µM)	16 (≈ 49.9 µM)	CCc1ccc(OC(CCn2ccnc2)c2ccc(C)cc2)cc1 (configuration not stated)				32 (≈ 99.9 µM)	32 (≈ 99.9 µM)	28 (≈ 87.4 µM)	8 (≈ 25 µM)	136	152	
9.2 (≈ 24.9 µM)	8 (≈ 21.7 µM)	16 (≈ 43.4 µM)	2 (≈ 5.42 µM)	57.1 (≈ 155 µM)	64 (≈ 173 µM)	64 (≈ 173 µM)	CC(C)(C)c1ccc(OC(CCn2ccnc2)c2ccc(Cl)cc2)cc1 (configuration not stated)	32 (≈ 86.7 µM)	26 (≈ 70.5 µM)	16 (≈ 43.4 µM)	64 (≈ 173 µM)	64 (≈ 173 µM)	64 (≈ 173 µM)	4 (≈ 10.8 µM)			
